Measured values published in PMC6045484 (ACS Omega, 2018).
Converted amounts (≈) assume the structure as drawn. “Also recorded” adds a separate entry of the source.

Experiments:
P. falciparum (D6) = experiment: in vitro antimalarial activity, plasmodial LDH; assay type: cell-based, Plasmodium falciparum; conditions: Plasmodium falciparum, D6, 72 h, read-out: P. falciparum (D6) IC50
P. falciparum (W2) = experiment: in vitro antimalarial activity, plasmodial LDH; assay type: cell-based, Plasmodium falciparum; conditions: Plasmodium falciparum, W2, 72 h, read-out: P. falciparum (W2) IC50, CQ-resistant W2 strain, 72 h
In short: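 P. falciparum-infected erythrocytes (2% parasitemia, 2% hematocrit) in RPMI 1640 with 10% human serum and 60 μg/mL amikacin. Exposed to test compound dilutions for 72 h at 37 °C under 90% N2/5% O2/5% CO2. LDH measured with Malstat reagent (30 min, room temperature), then NBT/PES for 1 h in the dark, stopped with 5% acetic acid, read at 650 nm. IC50 from dose-response curves.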

[1] = test system: SK-MEL, KB, BT-549, SK-OV-3, VERO and LLC-PK1 cells; experiment: cytotoxicity, neutral red uptake assay; assay type: cell-based, mammalian; conditions: highest test concentration 4760 ng/mL
In short: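 Cells seeded at 25 000/well and allowed 24 h to reach confluence. Test compound was then added and incubated 48 h. Viable cells were counted by a modified neutral red uptake method. The panel was four human cancer lines and two noncancerous mammalian kidney lines. Doxorubicin served as positive control and DMSO as negative control.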

[2] = test system: P. berghei (sensitive strain); experiment: blood-schizontocidal activity against P. berghei infection in mice; assay type: in vivo, Plasmodium berghei; conditions: Swiss mice
In short: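 Swiss mice of either sex (about 15–20 g, same age), six per group, inoculated intraperitoneally on day 0 with 1 × 10^7 infected erythrocytes from a donor mouse. Oral test compound at 100, 50, 25 or 10 mg/kg, CQ diphosphate (10 mg/kg/day × 4) or vehicle started 4 h later, on D0 to D+3. Giemsa tail-blood smears on D+4 and D+7. Curative: parasites eliminated, no relapse, all mice surviving to D+60.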

C. albicans ATCC90028 = experiment: in vitro antifungal activity; assay type: cell-based, Candida albicans; conditions: Candida albicans; for IC50: ATCC90028, read-out: C. albicans IC50; for MFC: ATCC90028, read-out: C. albicans MFC; for MIC: ATCC90028, read-out: C. albicans MIC
In short: (§1)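 Modified NCCLS broth method in Sabouraud dextrose. Inoculum set by OD630 to 1.5 × 10^3 CFU/mL. Test compound serially diluted in 20% DMSO/saline, duplicate wells, up to 20 μg/mL. Incubated 70–74 h at 35 °C; 530 nm read before and after. IC50 is 50% growth inhibition; MIC is no detectable growth. MFC from clear wells subcultured on agar. Amphotericin B control.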

C. neoformans ATCC90113 = experiment: in vitro antifungal activity; assay type: cell-based, Cryptococcus neoformans; conditions: Cryptococcus neoformans; for IC50: ATCC90113, read-out: C. neoformans IC50; for MFC: ATCC90113, read-out: C. neoformans MFC; for MIC: ATCC90113, read-out: C. neoformans MIC
In short: as §1

A. fumigatus ATCC 90906 = experiment: in vitro antifungal activity; assay type: cell-based, Aspergillus fumigatus; conditions: Aspergillus fumigatus; for IC50: ATCC90906, read-out: A. fumigatus IC50; for MFC: ATCC90906, read-out: A. fumigatus MFC; for MIC: ATCC90906, read-out: A. fumigatus MIC
In short: as §1

SA (ATCC29213) = experiment: in vitro antibacterial activity; assay type: cell-based; conditions: Staphylococcus aureus; for IC50: ATCC29213, read-out: IC50 (concentration that affords 50% growth inhibition), SA; for MBC: ATCC29213, read-out: MBC (minimum bactericidal concentration), SA; for MIC: ATCC29213, read-out: MIC, SA
In short: (§2)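 Test compound serially diluted in 20% DMSO/saline and plated in duplicate, up to 20 μg/mL. Inoculum in cation-adjusted Mueller–Hinton broth, pH 7.3, set by OD630 to 5 × 10^5 CFU/mL. Incubated 16–20 h at 35 °C; 530 nm read before and after. IC50 is 50% growth inhibition; MIC is no detectable growth. MBC from clear wells subcultured on agar. Ciprofloxacin control.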

MRSA (ATCC33591) = experiment: in vitro antibacterial activity; assay type: cell-based, methicillin-resistant Staphylococcus aureus; conditions: Staphylococcus aureus, ATCC33591|MRSA, read-out: MIC, MRSA
In short: as §2

[3] = test system: M. intracellulare (ATCC23068); experiment: in vitro antibacterial activity, modified alamarBlue procedure; assay type: cell-based, Mycobacterium intracellulare; conditions: Mycobacterium intracellulare; for IC50: ATCC23068, read-out: IC50 (concentration that affords 50% growth inhibition), M. intracellulare; for MBC: ATCC23068, read-out: MBC (minimum bactericidal concentration), M. intracellulare; for MIC: ATCC23068, read-out: MIC, M. intracellulare
In short: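 Modified alamarBlue microplate method. Test compound serially diluted in 20% DMSO/saline, duplicate wells, up to 20 μg/mL. Inoculum 2.0 × 10^6 CFU/mL in Middlebrook 7H9 with OADC, pH 7.3, containing 5% alamarBlue. Incubated 70–74 h at 37 °C, 10% CO2; fluorescence 544ex/590em read before and after. MIC: no blue-to-pink change. MBC by subculturing blue wells on agar. Ciprofloxacin control.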

[4] = test system: L. donovani promastigotes; experiment: in vitro antileishmanial activity, alamarBlue assay; assay type: cell-based, Leishmania donovani; conditions: Leishmania donovani, 48 h

SMILES | IC50 (P. falciparum (D6)) | IC50 (P. falciparum (W2)) | cytotoxicity CTX [1] | P. berghei blood-schizontocidal activity (mice cured/treated) ([2]; 50 mg/kg/day × 4, oral) | P. berghei blood-schizontocidal activity (mice cured/treated) ([2]; 100 mg/kg/day × 4, oral) | IC50 (C. albicans ATCC90028) | MFC (C. albicans ATCC90028) | MIC (C. albicans ATCC90028) | IC50 (C. neoformans ATCC90113) | MFC (C. neoformans ATCC90113) | MIC (C. neoformans ATCC90113) | IC50 (A. fumigatus ATCC 90906) | MFC (A. fumigatus ATCC 90906) | MIC (A. fumigatus ATCC 90906) | IC50 (SA (ATCC29213)) | MBC (SA (ATCC29213)) | MIC (SA (ATCC29213)) | MIC (MRSA (ATCC33591)) | IC50 [3] | MBC [3] | further results
CCCCCCCOc1c(OC)cc(NC(C)CCCNC(=O)C(N)CCCNC(=N)N)c2nc(C(C)(C)C)ccc12 (stereo not shown) [compound 111, 2-Amino-N-(4-(2-tert-butyl-5-(heptyloxy)-6-methoxyquinolin-8-ylamino)pentyl)-5-guanidinopentanamide] | 0.39 mg/L (≈ 0.666 µM) | 0.24 mg/L (≈ 0.41 µM) | NC (NC, not cytotoxic up to 4760 ng/mL (4.76 μg/mL)) | 100% cure and curative (6/6) | 100% cure and curative (6/6) | > 20 mg/L | > 20 mg/L | > 20 mg/L | 13.2 mg/L (≈ 22.6 µM) | > 20 mg/L | > 20 mg/L | > 20 mg/L | > 20 mg/L | > 20 mg/L | > 20 mg/L | > 20 mg/L | > 20 mg/L | > 20 mg/L | > 20 mg/L | > 20 mg/L | P. berghei blood-schizontocidal activity (mice cured/treated) ([2]; 25 mg/kg/day × 4, oral): inactive (0/6); MIC [3]: > 20 mg/L
CCCCOc1c(OC)cc(NC(C)CCCN)c2nc(C(C)(C)C)cc(C)c12 (stereo not shown) [compound 50, N^4-(5-Butoxy-2-tert-butyl-6-methoxy-4-methylquinolin-8-yl)pentane-1,4-diamine] | 2.2 mg/L (≈ 5.48 µM) | 0.98 mg/L (≈ 2.44 µM) | NC (NC, not cytotoxic up to 4760 ng/mL (4.76 μg/mL)) | suppressive activity; also recorded: active (4/6) | curative (6/6) | 15 mg/L (≈ 37.4 µM) | > 20 mg/L | > 20 mg/L | 0.58 mg/L (≈ 1.44 µM) | 2.5 mg/L (≈ 6.23 µM) | 1.25 mg/L (≈ 3.11 µM) | 14.7 mg/L (≈ 36.6 µM) | > 20 mg/L | > 20 mg/L | 3.49 mg/L (≈ 8.69 µM) | 10 mg/L (≈ 24.9 µM) | 5 mg/L (≈ 12.5 µM) | 5 mg/L (≈ 12.5 µM) | 5.97 mg/L (≈ 14.9 µM) | 20 mg/L (≈ 49.8 µM) | IC50 ([4]; read-out: L. donovani IC50, promastigotes, 48 h): 1.5 mg/L (≈ 3.74 µM); IC90 ([4]; read-out: L. donovani IC90, promastigotes, 48 h): 3.65 mg/L (≈ 9.09 µM); MIC [3]: 10 mg/L (≈ 24.9 µM)
CCCCCOc1c(OC)cc(NC(C)CCCNC(=O)C(N)CCCCN)c2nc(C(C)(C)C)ccc12 (stereo not shown) [compound 92, 2,6-Diamino-N-(4-(2-tert-butyl-6-methoxy-5-(pentyloxy)quinolin-8-ylamino)-pentyl)hexanamide] | 0.11 mg/L (≈ 0.208 µM) | 0.052 mg/L (≈ 0.0982 µM) | NC (NC, not cytotoxic up to 4760 ng/mL (4.76 μg/mL)) | suppressive activity; also recorded: active (4/6) | 100% cure and curative (6/6) | > 20 mg/L | > 20 mg/L | > 20 mg/L | 10.9 mg/L (≈ 20.5 µM) | > 20 mg/L | > 20 mg/L | > 20 mg/L | > 20 mg/L | > 20 mg/L | > 20 mg/L | > 20 mg/L | > 20 mg/L | > 20 mg/L | > 20 mg/L | > 20 mg/L | P. berghei blood-schizontocidal activity (mice cured/treated) ([2]; 25 mg/kg/day × 4, oral): inactive (0/6); MIC [3]: > 20 mg/L
